This is an account of results in ChEMBL document CHEMBL1148401, “Synthesis and structure-activity relationships of novel arylpiperazines as potent and selective agonists of the melanocortin subtype-4 receptor” (J Med Chem, 2004).

Data set [1] has as its target T1, Melanocortin receptor 4 (Homo sapiens, UniProt P32245). Kind of data set: Agonistic potency towards human melanocortin 4 receptor, determined by 50% maximum cAMP release. The format is functional. In outline: (§1)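 HEK293 cells stably expressing human MC3 or MC4 receptor, suspended in HBSS/0.1% BSA/10 mM HEPES at 1 × 10⁶ cells/mL. Compound serial dilutions 10 µM to 0.1 nM; NDP-α-MSH control agonist 100 nM to 1 pM. 20 min at 37 °C, quenched with sodium acetate/Triton X-100. cAMP by SPA competition with ¹²⁵I-cAMP, 12 h. EC50 at 50% maximal cAMP release, n = 2, ± SEM.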

Data set [2] concerns the target T1, Melanocortin receptor 4. Put plainly: Binding affinity towards human melanocortin 4 receptor using [125I]NDP-alpha-MSH as a radioligand in HEK293 cells. The format is cell-based. In outline: (§2)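 Membranes from HEK293 cells stably expressing human MC1, MC3, MC4 or MC5 receptor, 0.5-5.0 µg protein, with 100 pM ¹²⁵I-NDP-α-MSH and WGA SPA beads. Buffer 25 mM HEPES pH 7.5, 10 mM CaCl₂, 0.3% BSA. Compound 30 µM to 300 pM. 10 h at room temperature, scintillation counting. Four-parameter logistic IC50 converted to Ki by Cheng-Prusoff; n = 2 or 4, ± SEM.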

The target of data set [3] is T2, Melanocortin receptor 3 (Homo sapiens, UniProt P41968). Put plainly: Agonistic potency towards human Melanocortin 3 receptor (MC3R) was determined by 50% maximum cAMP release. The format is functional. The procedure, abridged: as §1
T2 sequence (P41968 whole entry): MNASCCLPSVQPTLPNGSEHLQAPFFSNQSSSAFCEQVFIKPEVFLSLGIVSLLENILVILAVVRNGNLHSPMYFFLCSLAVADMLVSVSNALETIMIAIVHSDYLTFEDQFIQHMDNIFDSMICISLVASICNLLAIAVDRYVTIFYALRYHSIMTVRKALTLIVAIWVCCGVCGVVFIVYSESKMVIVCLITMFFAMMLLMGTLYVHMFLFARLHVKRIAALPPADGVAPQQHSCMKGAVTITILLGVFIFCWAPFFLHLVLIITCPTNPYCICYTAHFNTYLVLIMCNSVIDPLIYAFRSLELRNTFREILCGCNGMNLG
The target in another data set is Melanocortin receptor 5 (Homo sapiens, UniProt P33032). Kind of data set: Binding affinity towards human Melanocortin 5 receptor (MC5R) using [125I]NDP-alpha-MSH as a radioligand in membranes of HEK 293 cells. The format is cell membranes, HEK293. The procedure, abridged: as §2
Melanocortin receptor 5, sequence (P33032 whole entry): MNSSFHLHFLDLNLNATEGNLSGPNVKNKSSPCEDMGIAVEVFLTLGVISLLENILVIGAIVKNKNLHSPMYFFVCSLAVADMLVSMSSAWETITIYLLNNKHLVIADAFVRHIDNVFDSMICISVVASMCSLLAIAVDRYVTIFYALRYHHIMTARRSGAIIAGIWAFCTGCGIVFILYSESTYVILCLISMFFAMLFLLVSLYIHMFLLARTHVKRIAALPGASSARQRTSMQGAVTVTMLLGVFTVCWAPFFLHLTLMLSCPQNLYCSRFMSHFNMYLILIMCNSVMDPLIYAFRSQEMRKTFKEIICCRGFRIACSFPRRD
Data set [4] concerns the target Melanocyte-stimulating hormone receptor (Homo sapiens, UniProt Q01726). Kind of data set: Binding affinity towards human Melanocortin 1 receptor (MC1R) using [125I]NDP-alpha-MSH as a radioligand in membranes of HEK 293 cells. The format is cell membranes, HEK293. In outline: as §2
Data set [5] has as its target T2, Melanocortin receptor 3. Put plainly: Binding affinity towards human Melanocortin 3 receptor (MC3R) using [125I]NDP-alpha-MSH as a radioligand in membranes of HEK 293 cells. The format is cell membranes, HEK293. The procedure, abridged:
as §2

The nature of data set [6]: Volume distribution in fischer rats at 5 mg/kg dose, administered intravenously. The format is ADME, organism-based. The conditions noted are these: rat, in vivo, iv, read-out: Volume distribution. Details: dose 5 mg/kg, route intravenous. In outline: (§3)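 Fischer 344 rats, n = 3 per route: 5 mg/kg iv, or 30 mg/kg by gavage in 10% acacia. Retro-orbital blood into heparinized syringes at 0.5, 1, 2, 6 h after oral dosing and 0.083, 1, 2, 4, 6, 8, 24 h after iv dosing. Plasma stored at -70 °C and quantified by electrospray LC/MS/MS against standards by least-squares regression.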

A short description of data set [7]: Half-life in fischer rats at 5 mg/kg dose, administered intravenously. The format is ADME, organism-based. The conditions noted are these: rat, in vivo, iv. On the set-up: dose 5 mg/kg, route intravenous. In outline:
as §3

The nature of data set [8]: Oral bioavailability in fischer rats at 30 mg/kg dose, administered perorally. The conditions noted are these: rat, in vivo, read-out: Bioavailabiility. The format is ADME, organism-based. The procedure, abridged:
as §3

A short description of data set [9]: Clearance in fischer rats at 5 mg/kg dose, administered intravenously. The format is ADME, organism-based. On the set-up: dose 5 mg/kg, route intravenous. The conditions noted are these: rat, in vivo, iv. In outline: as §3
The nature of data set [10]: Tmax in fischer rats at 30 mg/kg dose, administered orally. The conditions noted are these: rat, in vivo, po.

Melanocyte-stimulating hormone receptor, sequence (Q01726 whole entry): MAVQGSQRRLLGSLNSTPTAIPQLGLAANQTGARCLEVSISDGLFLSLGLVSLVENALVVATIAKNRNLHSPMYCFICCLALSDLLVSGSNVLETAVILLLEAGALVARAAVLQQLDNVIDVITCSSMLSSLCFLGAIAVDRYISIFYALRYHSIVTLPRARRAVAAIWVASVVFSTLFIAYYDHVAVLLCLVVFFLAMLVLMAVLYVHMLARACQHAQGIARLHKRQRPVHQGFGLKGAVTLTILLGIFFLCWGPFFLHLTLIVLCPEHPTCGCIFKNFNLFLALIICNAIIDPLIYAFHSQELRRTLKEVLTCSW
T1 sequence (P32245 whole entry): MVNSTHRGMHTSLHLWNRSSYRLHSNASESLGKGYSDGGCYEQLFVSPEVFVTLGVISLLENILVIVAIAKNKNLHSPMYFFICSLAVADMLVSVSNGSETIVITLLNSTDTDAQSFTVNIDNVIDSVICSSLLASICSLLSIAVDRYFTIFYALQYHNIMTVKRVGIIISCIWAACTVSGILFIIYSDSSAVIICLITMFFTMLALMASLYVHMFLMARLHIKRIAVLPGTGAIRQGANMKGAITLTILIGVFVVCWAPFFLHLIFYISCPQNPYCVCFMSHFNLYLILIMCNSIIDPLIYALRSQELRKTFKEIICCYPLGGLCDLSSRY

Consider `CCN(CC)Cc1ccccc1N1CCN(C(=O)[C@@H](Cc2ccc(Cl)cc2)NC(=O)[C@H]2Cc3ccccc3CN2)CC1`, for which, on Melanocortin receptor 4 [1], the EC50 came out at 14 nM. Besides, the Ki on Melanocortin receptor 4 [2] is 34 nM.

Take `O=C(N[C@H](Cc1ccc(Cl)cc1)C(=O)N1CCN(c2ccccc2Oc2ccccc2)CC1)[C@H]1Cc2ccccc2CN1`: the response at Melanocortin receptor 4 [1] was half-maximal at 400 nM (EC50). On Melanocortin receptor 4 [2], this molecule had a Ki of 640 nM.

As for `O=C(N[C@H](Cc1ccc(Cl)cc1)C(=O)N1CCN(c2ccccc2O)CC1)[C@H]1Cc2ccccc2CN1`, the EC50 on Melanocortin receptor 4 [1] amounted to 490 nM. At Melanocortin receptor 4 [2], this molecule displayed a Ki of 1900 nM.

`CN(C)c1ccccc1N1CCN(C(=O)[C@@H](Cc2ccc(Cl)cc2)NC(=O)[C@H]2Cc3ccccc3CN2)CC1` had an EC50 at Melanocortin receptor 4 [1] of 44 nM. Besides, the affinity on Melanocortin receptor 4 [2], expressed as Ki, was 1100 nM.

For `O=C(N[C@H](Cc1ccc(Cl)cc1)C(=O)N1CCN(c2ccccc2CO)CC1)[C@H]1Cc2ccccc2CN1`, the midpoint of the response on Melanocortin receptor 4 [1], the EC50, lay at 150 nM. Besides, the Ki on Melanocortin receptor 4 [2] is 630 nM.

At Melanocortin receptor 4 [1], `C[C@@H](O)c1ccccc1N1CCN(C(=O)[C@@H](Cc2ccc(Cl)cc2)NC(=O)[C@H]2Cc3ccccc3CN2)CC1` returned an EC50 of 44 nM. Further, affinity on Melanocortin receptor 4 [2] was put at a Ki of 340 nM.

Consider `COc1ccccc1N1CCN(C(=O)[C@@H](Cc2ccc(Cl)cc2)NC(=O)[C@H]2Cc3ccccc3CN2)CC1`, for which, on Melanocortin receptor 4 [1], the response was half-maximal at 71 nM (EC50). The affinity at Melanocortin receptor 4 [2] corresponds to a Ki of 1100 nM.

As to `O=C(N[C@H](Cc1ccc(Cl)cc1)C(=O)N1CCN(c2ccccc2[N+](=O)[O-])CC1)[C@H]1Cc2ccccc2CN1`, on Melanocortin receptor 4 [1], the response was half-maximal at 210 nM (EC50). The Ki at Melanocortin receptor 4 [2] is 2400 nM.

Molecule `Nc1ccccc1N1CCN(C(=O)[C@@H](Cc2ccc(Cl)cc2)NC(=O)[C@H]2Cc3ccccc3CN2)CC1` displayed an EC50 at Melanocortin receptor 4 [1] of 200 nM. This molecule displayed a Ki on Melanocortin receptor 4 [2] of 1700 nM.

For the molecule `O=C(N[C@H](Cc1ccc(Cl)cc1)C(=O)N1CCN(c2ccccc2Cn2ccnc2)CC1)[C@H]1Cc2ccccc2CN1`, the results for the EC50 at Melanocortin receptor 4 [1] and at Melanocortin receptor 3 [3] were 14 nM and 1600 nM, respectively. Moreover, the Ki on Melanocortin receptor 5 came to 700 nM; in [4] it was 4000 nM; on Melanocortin receptor 4 [2] it was 110 nM; at Melanocortin receptor 3 [5], 3600 nM.

On Melanocortin receptor 4 [1], `CCCN(CCC)Cc1ccccc1N1CCN(C(=O)[C@@H](Cc2ccc(Cl)cc2)NC(=O)[C@H]2Cc3ccccc3CN2)CC1` displayed an EC50 of 8 nM. At Melanocortin receptor 4 [2], this molecule had an inhibition constant Ki of 35 nM.

As for `CC(C)c1ccccc1N1CCN(C(=O)[C@@H](Cc2ccc(Cl)cc2)NC(=O)[C@H]2Cc3ccccc3CN2)CC1`, on Melanocortin receptor 4 [1], the EC50 amounted to 110 nM. Also, at Melanocortin receptor 4 [2], the affinity corresponds to a Ki of 720 nM.

At Melanocortin receptor 4 [1], `CS(=O)(=O)NCc1ccccc1N1CCN(C(=O)[C@@H](Cc2ccc(Cl)cc2)NC(=O)[C@H]2Cc3ccccc3CN2)CC1` registered an EC50 of 48 nM. This molecule yielded a Ki at Melanocortin receptor 4 [2] of 210 nM.

On to `Cn1ccnc1Cc1ccccc1N1CCN(C(=O)[C@@H](Cc2ccc(Cl)cc2)NC(=O)[C@H]2Cc3ccccc3CN2)CC1`, for which a half-maximal effect on Melanocortin receptor 4 [1] (EC50) was put at 44 nM. The molecule further yielded a Ki at Melanocortin receptor 4 [2] of 170 nM.

Take `CCc1ccccc1N1CCN(C(=O)[C@@H](Cc2ccc(Cl)cc2)NC(=O)[C@H]2Cc3ccccc3CN2)CC1`: on Melanocortin receptor 4 [1], the concentration giving a half-maximal response (EC50) was 145 nM. The affinity on Melanocortin receptor 4 [2] corresponds to a Ki of 1300 nM.

`CCOc1ccccc1N1CCN(C(=O)[C@@H](Cc2ccc(Cl)cc2)NC(=O)[C@H]2Cc3ccccc3CN2)CC1` displayed an EC50 at Melanocortin receptor 4 [1] of 40 nM. Also, the Ki on Melanocortin receptor 4 [2] amounted to 570 nM.

Molecule `O=C(N[C@H](Cc1ccc(Cl)cc1)C(=O)N1CCN(c2ccccc2CN2CCCCC2)CC1)[C@H]1Cc2ccccc2CN1` returned an EC50 on Melanocortin receptor 4 [1] of 37 nM. The Ki at Melanocortin receptor 4 [2] came out at 27 nM.

`Cn1ccnc1COc1ccccc1N1CCN(C(=O)[C@@H](Cc2ccc(Cl)cc2)NC(=O)[C@H]2Cc3ccccc3CN2)CC1` registered an EC50 on Melanocortin receptor 4 [1] of 140 nM. Moreover, the affinity on Melanocortin receptor 4 [2] corresponds to a Ki of 530 nM.

`O=C(N[C@H](Cc1ccc(Cl)cc1)C(=O)N1CCN(c2ccccc2OCc2ccccc2)CC1)[C@H]1Cc2ccccc2CN1` yielded an EC50 on Melanocortin receptor 4 [1] of 150 nM. This molecule gave a Ki at Melanocortin receptor 4 [2] of 640 nM.

`CC(C)Oc1ccccc1N1CCN(C(=O)[C@@H](Cc2ccc(Cl)cc2)NC(=O)[C@H]2Cc3ccccc3CN2)CC1` showed an EC50 on Melanocortin receptor 4 [1] of 93 nM. Moreover, at Melanocortin receptor 4 [2], the Ki stood at 460 nM.

For `CN(C)CCOc1ccccc1N1CCN(C(=O)[C@@H](Cc2ccc(Cl)cc2)NC(=O)[C@H]2Cc3ccccc3CN2)CC1`, the midpoint of the response at Melanocortin receptor 4 [1], the EC50, lay at 98 nM. The molecule further registered a Ki on Melanocortin receptor 4 [2] of 230 nM.

Regarding `CN(C)Cc1ccccc1N1CCN(C(=O)[C@@H](Cc2ccc(Cl)cc2)NC(=O)[C@H]2Cc3ccccc3CN2)CC1`, the EC50 at Melanocortin receptor 4 [1] stood at 7 nM; on Melanocortin receptor 3 [3], 1800 nM. Besides, the Ki at Melanocortin receptor 5 was 1400 nM; in [4], more than 20000 nM; at Melanocortin receptor 4 [2] it was 60 nM; on Melanocortin receptor 3 [5], 7000 nM.

Take `Cc1ccccc1N1CCN(C(=O)[C@@H](Cc2ccc(Cl)cc2)NC(=O)[C@H]2Cc3ccccc3CN2)CC1`: at Melanocortin receptor 4 [1], the midpoint of the response, the EC50, lay at 1300 nM. The affinity at Melanocortin receptor 4 [2], expressed as Ki, was 1700 nM.

`C[C@H](O)c1ccccc1N1CCN(C(=O)[C@@H](Cc2ccc(Cl)cc2)NC(=O)[C@H]2Cc3ccccc3CN2)CC1`: the response on Melanocortin receptor 4 [1] was half-maximal at 34 nM (EC50). The molecule further showed a Ki on Melanocortin receptor 4 [2] of 350 nM.

At Melanocortin receptor 4 [1], `O=C(N[C@H](Cc1ccc(Cl)cc1)C(=O)N1CCN(c2ccccc2)CC1)[C@H]1Cc2ccccc2CN1` displayed a half-maximal effective concentration (EC50) of 360 nM. For the same molecule, the Ki on Melanocortin receptor 4 [2] turned out to be 6600 nM.

Turning to `Cc1nccn1Cc1ccccc1N1CCN(C(=O)[C@@H](Cc2ccc(Cl)cc2)NC(=O)[C@H]2Cc3ccccc3CN2)CC1`, the response at Melanocortin receptor 4 [1] was half-maximal at 21 nM (EC50). At Melanocortin receptor 4 [2], this molecule displayed a Ki of 140 nM.

Take `CS(=O)(=O)Nc1ccccc1N1CCN(C(=O)[C@@H](Cc2ccc(Cl)cc2)NC(=O)[C@H]2Cc3ccccc3CN2)CC1`: the Vd in data set [6] was 4.5 L/kg. For the same molecule, the EC50 was 16 nM on Melanocortin receptor 4 [1] and 2000 nM on Melanocortin receptor 3 [3]. In addition, the half-life in [7] was 1.7 h. In data set [8], the bioavailability came to 30%. Besides, the clearance in data set [9] was found to be 43 mL/min/kg. In addition, the Ki at Melanocortin receptor 5 worked out at 1200 nM; in data set [4], 12000 nM; on Melanocortin receptor 4 [2] it was 220 nM; at Melanocortin receptor 3 [5] it was 8800 nM. Besides, the Tmax in data set [10] is 3 h.

At Melanocortin receptor 4 [1], `O=C(N[C@H](Cc1ccc(Cl)cc1)C(=O)N1CCN(c2ccccc2CN2CCCC2)CC1)[C@H]1Cc2ccccc2CN1` showed an EC50 of 39 nM. The same molecule gave a Ki at Melanocortin receptor 4 [2] of 24 nM.

As usually defined, the EC50 is the concentration needed to bring the measured effect to its halfway point. Low readings indicate a more potent agent, high ones a less potent agent. The Ki is the equilibrium dissociation constant of an inhibitor or competing ligand from its target. The term half-life denotes how long it takes for the measured level to halve. As usually defined, the clearance is the volume of plasma or blood freed of the substance per unit of time. A low value points to inefficient removal. The Tmax is the time at which the peak concentration occurs.
